Source: ChEMBL document CHEMBL2086235, “A novel thiazolidine compound induces caspase-9 dependent apoptosis in cancer cells” (Bioorg Med Chem, 2012)
The source made the active and inactive calls. The calls are words filed in the database; no cut-off is given here.

Tests used:
[1] = system: Huh-7; assay: Growth inhibition of human HuH7 cells incubated for 48 hrs by Giemsa staining; format: functional, cell-based
Summary of the method: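 Cells grown overnight, compound added from DMSO solution, then incubated 48 h more. Attached cells stained with Giemsa and photographed; qualitative read-out.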

[2] = system: Huh-7; assay: Induction of cell death in human HuH7 cells at 2.5 to 40 uM incubated for 72 hrs by SRB assay; format: functional, cell-based
Summary of the method: (§1)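 Cells seeded and grown 24 h at 37 °C, then treated 72 h in triplicate. Fixed with cold 10% TCA 1 h at 4 °C, stained with 0.4% SRB in 1% acetic acid 10 min, washed in 1% acetic acid. Dye solubilized in 10 mM Tris base; absorbance read at 515 nm. Normalized to DMSO control and Tz; three independent experiments.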

[3] = system: MCF7; assay: Induction of cell death in human MCF7 cells at 2.5 to 40 uM incubated for 72 hrs by SRB assay; format: functional, cell-based; summary of the method: as §1
[4] = system: HCT-116; assay: Induction of cell death in human HCT116 cells at 2.5 to 40 uM incubated for 72 hrs by SRB assay; format: functional, cell-based; summary of the method: as §1
[5] = system: CAMA-1; assay: Induction of cell death in human CAMA1 cells at 0.02 uM incubated for 72 hrs by real-time cell analysis; format: functional, cell-based
Summary of the method: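 Cells (1000-5000/well) on impedance plates monitored by real-time cell analysis. Treated about 24 h after seeding, in log phase, and followed 72 h against DMSO controls. Inhibition (%) = (1 − CI treated/CI DMSO) × 100. At least three repeats.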

[6] = system: Huh-7; assay: Induction of apoptosis in human HuH7 cells assessed as cytochrome c release at 10 uM incubated for 48 hrs by immunostaining; format: functional, cell-based
Summary of the method: (§2)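 After 48 h exposure, coverslip-grown cells fixed in 4% paraformaldehyde, permeabilized in ice-cold acetone, blocked in 3% BSA 1 h at 37 °C. Anti-cytochrome c monoclonal applied overnight at 4 °C, then FITC anti-mouse secondary 1 h at room temperature. Diffuse cytoplasmic staining scored by fluorescence microscopy.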

[7] = system: FOCUS; assay: Induction of apoptosis in human FOCUS cells assessed as cytochrome c release at 10 uM incubated for 48 hrs by immunostaining; format: functional, cell-based; summary of the method: as §2
[8] = Cytotoxicity against human MV cells incubated for 72 hrs by SRB assay; format: functional, cell-based
Summary of the method: (§3)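 Cells grown in DMEM with 10% FCS, 2 mM L-glutamine, NEAA and antibiotics at 37 °C, 5% CO2, then seeded at 1000–5000 cells/well and grown 24 h. Compounds were added from DMSO for 72 h, following NCI guidelines. Cells were fixed in cold 10% TCA for 1 h at 4 °C and stained with 0.4% SRB in 1% acetic acid for 10 min. Bound dye was dissolved in 10 mM Tris and absorbance read at 515 nm.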

[9] = system: Huh-7 (Homo sapiens); assay: Induction of cell death in human Huh7 cells at 5 uM incubated for 72 hrs by real-time cell analysis
[10] = system: HepG2; assay: Induction of apoptosis in human HepG2 cells assessed as DNA fragmentation at 10 uM incubated for 48 hrs by TUNEL assay; format: functional, cell-based
Summary of the method: (§4)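 Cells grown overnight on coverslips, then exposed 48 h. Fixed in cold methanol; TUNEL done with an in situ cell death detection kit. Nuclei counterstained with Hoechst 33258 (3 μg/mL, 5 min, dark) and viewed by fluorescence microscopy.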

[11] = system: Huh-7; assay: Cell cycle arrest in human HuH7 cells assessed as subG1/G1 phase accumulation at 5 uM incubated for 12 hrs to 24 hrs by propidium iodide staining based flow cytometry; format: functional
Summary of the method: (§5)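 Cells seeded 100,000-200,000 per dish, grown 24 h, then held a further day in starvation medium (1% FBS, 1% P/S, 1% NEAA in DMEM). Treated with compound or DMSO, harvested by trypsinization, fixed in ice-cold 70% ethanol at 4 °C. Stained 40 min at 37 °C in the dark with propidium iodide, RNase A and Triton X-100 in PBS. G1 = 2N, G2 = 4N; >4N cells gated out.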

[12] = system: HepG2; assay: Induction of apoptosis in human HepG2 cells assessed as cytochrome c release at 10 uM incubated for 48 hrs by immunostaining; format: functional, cell-based; summary of the method: as §2
[13] = system: MCF7; assay: Cytotoxicity against human MCF7 cells incubated for 72 hrs by SRB assay; format: functional, cell-based; conditions: MCF7, 72 h; summary of the method: as §3
[14] = system: Huh-7; assay: Induction of caspase-3 cleavage in human HuH7 cells at 2.5 to 5 uM incubated for 6 to 24 hrs by Western blot; format: functional, cell-based
Summary of the method: (§6)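 Huh7 treated with compound or DMSO for 6, 12 or 24 h. Lysates quantified by Bradford and heat-denatured. Blotted onto nitrocellulose and probed with antibodies to cleaved caspase-9, cleaved caspase-3 and caspase-8 (1:500, overnight at 4 °C). Bands quantified by densitometry and normalized to actin.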

[15] = system: Huh-7; assay: Cytotoxicity against human HuH7 cells incubated for 72 hrs by SRB assay; format: functional, cell-based; conditions: Huh-7, 72 h; summary of the method: as §3
[16] = system: HepG2; assay: Increase in caspase-8 activation in human HepG2 cells at 10 uM incubated for 12 hrs in presence of 50 uM caspase-9 inhibitor z-LEHD-fmk by Caspase Glo assay; format: functional, cell-based
Summary of the method: (§7)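 HepG2 pre-incubated 24 h at 37 °C with 50 μM of the named caspase inhibitor peptide or DMSO. Medium then replaced with fresh medium holding the same inhibitor plus compound. Caspase activity read by Caspase-Glo luminescence after 12 h. Values normalized to inhibitor-only wells without compound. Two independent experiments in duplicate; t-test.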

[17] = system: Huh-7 (Homo sapiens); assay: Induction of cell death in human Huh7 cells at 10 uM incubated for 72 hrs by real-time cell analysis
[18] = system: MFE-296; assay: Cytotoxicity against human MFE296 cells incubated for 72 hrs by SRB assay; format: functional, cell-based; conditions: MFE-296, 72 h; summary of the method: as §3
[19] = Cell cycle arrest in human Mahlavu cells assessed as subG1/G1 phase accumulation at 5 uM incubated for 12 hrs to 24 hrs by propidium iodide staining based flow cytometry; format: functional; summary of the method: as §5
[20] = system: FOCUS; assay: Induction of apoptosis in human FOCUS cells assessed as DNA fragmentation at 10 uM incubated for 48 hrs by TUNEL assay; format: functional, cell-based; summary of the method: as §4
[21] = system: HCT-116; assay: Cytotoxicity against human HCT116 cells incubated for 72 hrs by SRB assay; format: functional, cell-based; conditions: HCT-116, 72 h; summary of the method: as §3
[22] = system: HepG2; assay: Increase in caspase-9 activation in human HepG2 cells at 10 uM incubated for 12 hrs by Caspase Glo assay; format: functional, cell-based
Summary of the method: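 HepG2 pre-incubated 24 h at 37 °C with DMSO, then moved to fresh medium with compound. Caspase-9 activity read by Caspase-Glo after 12 h and normalized to untreated controls. Two independent experiments in duplicate.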

[23] = system: HepG2; assay: Increase in caspase-9 activation in human HepG2 cells at 10 uM incubated for 12 hrs in presence of caspase-8 inhibitor z-IETD-fmk by Caspase Glo assay; format: functional, cell-based; summary of the method: as §7
[24] = system: Huh-7; assay: Induction of apoptosis in human HuH7 cells assessed as DNA fragmentation at 10 uM incubated for 48 hrs by TUNEL assay; format: functional, cell-based; summary of the method: as §4
[25] = system: CAMA-1; assay: Cytotoxicity against human CAMA1 cells incubated for 72 hrs by SRB assay; format: functional, cell-based; conditions: CAMA-1, 72 h; summary of the method: as §3
[26] = system: Huh-7; assay: Induction of caspase-8 cleavage in human HuH7 cells at 2.5 to 5 uM incubated for 6 to 24 hrs by Western blot; format: functional, cell-based; summary of the method: as §6
[27] = Cytotoxicity against human FOCUS cells incubated for 72 hrs by SRB assay; format: functional, cell-based; summary of the method: as §3
[28] = system: T47D; assay: Cytotoxicity against human T47D cells incubated for 72 hrs by SRB assay; format: functional, cell-based; summary of the method: as §3
[29] = system: HepG2; assay: Cytotoxicity against human HepG2 cells incubated for 72 hrs by SRB assay; format: functional, cell-based; conditions: HepG2, 72 h; summary of the method: as §3
[30] = system: BT-20; assay: Cytotoxicity against human BT20 cells incubated for 72 hrs by SRB assay; format: functional, cell-based; conditions: BT-20, 72 h; summary of the method: as §3
[31] = system: Huh-7; assay: Induction of caspase-9 cleavage in human HuH7 cells at 2.5 to 5 uM incubated for 6 to 24 hrs by Western blot; format: functional, cell-based; summary of the method: as §6
[32] = system: HepG2; assay: Increase in caspase-9 activation in human HepG2 cells at 10 uM incubated for 12 hrs in presence of caspase-3 inhibitor z-DEVD-fmk by Caspase Glo assay; format: functional, cell-based; summary of the method: as §7
[33] = system: HepG2; assay: Increase in caspase-8 activation in human HepG2 cells at 10 uM incubated for 12 hrs in presence of 50 uM caspase-3 inhibitor z-DEVD-fmk by Caspase Glo assay; format: functional, cell-based; summary of the method: as §7

CCOC(=O)[C@@H]1CSC(c2ccccc2)N1C(=O)c1cn(CCCNC(=O)C(F)(F)F)nn1 (stereo not given in full)
growth inhibition (GI) [1]: inactive

CCOC(=O)[C@@H]1CSC(c2ccccc2)N1C(=O)c1cn(CCc2ccc(F)cc2)nn1 (stereo not given in full)
growth inhibition (GI) [1]: inactive

CCOC(=O)[C@@H]1CSC(c2ccccc2)N1C(=O)c1cn(CCc2ccccc2)nn1 (stereo not given in full)
growth inhibition (GI) [1]: inactive

CCOC(=O)[C@@H]1CSC(c2ccccc2)N1C(=O)c1cn(CCc2ccsc2)nn1 (stereo not given in full)
Activity [2]: inactive | Activity [3]: inactive | Activity [4]: inactive | growth inhibition (GI) [1]: inactive

CCOC(=O)[C@@H]1CSC(c2ccccc2)N1C(=O)c1cn(Cc2ccccc2)nn1 (stereo not given in full)
growth inhibition (GI) [1]: inactive

COC(=O)CN(C[C@@H]1CSC(c2ccccc2)N1C(=O)c1ccccc1)C(=O)C(C)(C)C (stereo not given in full)
growth inhibition (GI) [1]: inactive

COC(=O)CN(C[C@@H]1CSC(c2ccccc2)N1C(=O)c1ccccc1)C(=O)c1c(F)c(F)c(F)c(F)c1F (stereo not given in full)
growth inhibition (GI) [1]: inactive

Cc1cn(CC(=O)N2C(c3ccccc3)SC[C@H]2C(=O)NC(C)(C)C)c(=O)[nH]c1=O (stereo not given in full)
Activity [2]: inactive | Activity [3]: inactive | Activity [4]: inactive | growth inhibition (GI) [1]: inactive

Cc1cn(CC(=O)N2C(c3ccccc3)SC[C@H]2C(=O)NC(C)C)c(=O)[nH]c1=O (stereo not given in full)
growth inhibition (GI) [1]: inactive

Cc1cn(CC(=O)N2C(c3ccccc3)SC[C@H]2C(=O)NCCc2ccccc2)c(=O)[nH]c1=O (stereo not given in full)
growth inhibition (GI) [1]: inactive

Cc1cn(CC(=O)N2C(c3ccccc3)SC[C@H]2C(=O)NCc2ccccc2)c(=O)[nH]c1=O (stereo not given in full)
growth inhibition (GI) [1]: inactive

O=C(O)CN(C[C@@H]1CSC(c2ccccc2)N1C(=O)c1ccccc1)C(=O)c1c(F)c(F)c(F)c(F)c1F (stereo not given in full)
growth inhibition (GI) [1]: inactive

O=C(c1c(F)c(F)c(F)c(F)c1F)N(CCc1ccsc1)C[C@@H]1CSC(c2ccccc2)N1C(=O)c1ccccc1 (stereo not given in full)
growth inhibition (GI) [1]: inactive

C#CC(=O)N1C(c2ccccc2)SC[C@H]1C(=O)OCC (mixture of isomers)
Activity [2]: Active | Activity [5]: inactive | Activity [6]: Active | Activity [7]: Active | IC50 [8]: 0.41 µM | Activity [9]: 100% | Activity [10]: Active | Activity [11]: Active | Activity [12]: Active | IC50 [13]: 4.7 µM | Activity [14]: Active | IC50 [15]: 5.3 µM | Activity [16]: inactive | Activity [3]: Active | Activity [17]: 100% | Activity [4]: Active | IC50 [18]: 0.5 µM | Activity [19]: Active | Activity [20]: Active | IC50 [21]: 9.23 µM | Activity [22]: Active | Activity [23]: inactive | Activity [24]: Active | IC50 [25]: 0.01 µM | Activity [26]: inactive | IC50 [27]: 5.47 µM | IC50 [28]: 7.62 µM | IC50 [29]: 10 µM | IC50 [30]: 1.6 µM | Activity [31]: Active | Activity [32]: inactive | Activity [33]: inactive | growth inhibition (GI) [1]: Active

CC[C@@]1(O)C(=O)OCc2c1cc1n(c2=O)Cc2cc3ccccc3nc2-1 [CAMPTOTHECIN]
IC50 [8]: < 1 µM | IC50 [13]: < 1 µM | IC50 [15]: 0.15 µM | IC50 [18]: < 1 µM | IC50 [21]: < 1 µM | IC50 [25]: 0.07 µM | IC50 [27]: < 1 µM | IC50 [28]: < 1 µM | IC50 [29]: 0.01 µM | IC50 [30]: 0.07 µM

O=c1[nH]cc(F)c(=O)[nH]1 [FLUOROURACIL]
IC50 [8]: 9.97 µM | IC50 [18]: 30.7 µM | IC50 [21]: 18.7 µM | IC50 [25]: 1.28 µM | IC50 [27]: 7.69 µM | IC50 [28]: 8.91 µM | IC50 [29]: 5.7 µM | IC50 [30]: 47.3 µM
